Values belong to the molecule of their own block, whether it stands above or below them. Activity calls are given as the source filed them. No cut-off for these calls is given here.
How the values were obtained:
[1] = biological target: T1, Protein cereblon/Dual specificity mitogen-activated protein kinase kinase 1/Dual specificity mitogen-activated protein kinase kinase 2 (Homo sapiens) (UniProt P36507+Q02750+Q96SW2); experiment: Protac activity at CRBN/MEK1/2 in human A549 cells assessed as MEK1/2 degradation at 1 uM incubated for 24 hrs by Western blot analysis relative to control; format: cell-based
[2] = biological target: T1, Protein cereblon/Dual specificity mitogen-activated protein kinase kinase 1/Dual specificity mitogen-activated protein kinase kinase 2 (Homo sapiens); experiment: Protac activity at CRBN/MEK1/2 in human A549 cells assessed as MEK1/2 degradation at 10 uM incubated for 24 hrs by Western blot analysis relative to control; format: cell-based
[3] = biological target: T2, von Hippel-Lindau disease tumor suppressor/Dual specificity mitogen-activated protein kinase kinase 2/Dual specificity mitogen-activated protein kinase kinase 1 (Homo sapiens) (UniProt P36507+Q02750+P40337); experiment: Protac activity at VHL/MEK1/2 in human A549 cells assessed as MEK1/2 degradation at 1 uM incubated for 24 hrs by Western blot analysis relative to control; format: cell-based
[4] = biological target: T2, von Hippel-Lindau disease tumor suppressor/Dual specificity mitogen-activated protein kinase kinase 2/Dual specificity mitogen-activated protein kinase kinase 1 (Homo sapiens); experiment: Protac activity at VHL/MEK1/2 in human A549 cells assessed as MEK1/2 degradation at 10 uM incubated for 24 hrs by Western blot analysis relative to control; format: cell-based
[5] = test system: A-375; experiment: Antiproliferative activity against human A-375 cells assessed as inhibition of cell growth at 10 uM incubated for 48 hrs by MTT assay; format: functional; set-up: scale not given: the % may be the effect or the level left
[6] = test system: A-375; experiment: Antiproliferative activity against human A-375 cells incubated for 4 days by MTT assay; format: functional, cell-based; settings: A-375, 96 h
[7] = biological target: T3, Dual specificity mitogen-activated protein kinase kinase; MEK1/2 (Homo sapiens, UniProt P36507+Q02750); experiment: Induction of MEK1/2 degradation in human A549 cells at 1 uM incubated for 4 hrs by Western blot analysis; format: cell-based
In short: (§1)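 Time course in A549 cells at 1 μM degrader, sampled at several time points up to 24 h. MEK1/2 protein reduction was judged by Western blot at each time point.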

[8] = biological target: T3, Dual specificity mitogen-activated protein kinase kinase; MEK1/2; experiment: Induction of MEK1/2 degradation in human A549 cells at 1 uM incubated for 24 hrs by Western blot analysis; format: cell-based; in short: as §1
[9] = biological target: Dual specificity mitogen-activated protein kinase kinase 1 (Homo sapiens, UniProt Q02750); experiment: Induction of MEK1 degradation in human A549 cells incubated for 24 hrs by Western blot analysis; format: cell-based
In short: (§2)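 A549 cells exposed to a range of degrader concentrations for 24 h. MEK1 and MEK2 protein levels were read by Western blot, and a separate half-maximal degradation concentration (DC50) was derived for each.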

[10] = biological target: Dual specificity mitogen-activated protein kinase kinase 2 (Homo sapiens, UniProt P36507); experiment: Induction of MEK2 degradation in human A549 cells incubated for 24 hrs by Western blot analysis; format: cell-based; in short: as §2
[11] = biological target: T3, Dual specificity mitogen-activated protein kinase kinase; MEK1/2; experiment: Induction of MEK1/2 degradation in human A-375 cells incubated for 24 hrs by Western blot analysis; format: cell-based
In short: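 A375 cells were given a concentration series of degrader for 24 h. MEK1/2 protein was quantified by immunoblot, and the DC50 (half-maximal degradation concentration) was taken from the dose-response.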

[12] = biological target: T3, Dual specificity mitogen-activated protein kinase kinase; MEK1/2; experiment: Induction of MEK1/2 degradation in human A549 cells at 1 uM incubated for 24 hrs in presence of 3-(3-amino-2-fluorobenzyl)-4-methyl-7-(pyrimidin-2-yloxy)-2H-chromen-2-one by Western blot analysis; format: cell-based
[13] = biological target: T3, Dual specificity mitogen-activated protein kinase kinase; MEK1/2; experiment: Induction of MEK1/2 degradation in human A549 cells at 1 uM incubated for 24 hrs in presence of (2S,4R)-1-((S)-2-amino-3,3-dimethylbutanoyl)-4-hydroxy-N-((S)-1-(4-(4-methylthiazol-5-yl)phenyl)ethyl)pyrrolidine-2-carboxamide by Western blot analysis; format: cell-based
[14] = biological target: T3, Dual specificity mitogen-activated protein kinase kinase; MEK1/2; experiment: Induction of MEK1/2 degradation in human A549 cells at 1 uM incubated for 24 hrs in presence of MLN4924 by Western blot analysis; format: cell-based
[15] = biological target: T3, Dual specificity mitogen-activated protein kinase kinase; MEK1/2; experiment: Induction of MEK1/2 degradation in human A549 cells at 1 uM incubated for 24 hrs in presence of MG132 by Western blot analysis; format: cell-based
[16] = biological target: T3, Dual specificity mitogen-activated protein kinase kinase; MEK1/2; experiment: Induction of MEK1/2 degradation in human A549 cells assessed as reduction in pERK1/2 levels at 1 to 30 uM incubated for 24 hrs by Western blot analysis; format: cell-based; settings: dose 1-30 µM
[17] = test system: A549; experiment: Antiproliferative activity against human A549 cells incubated for 4 days by MTT assay; format: functional, cell-based; settings: A549, 96 h
[18] = Selectivity ratio of IC50 for human A549 cells to IC50 for human A-375 cells; format: functional

T1 sequence (P36507 whole entry, looked up): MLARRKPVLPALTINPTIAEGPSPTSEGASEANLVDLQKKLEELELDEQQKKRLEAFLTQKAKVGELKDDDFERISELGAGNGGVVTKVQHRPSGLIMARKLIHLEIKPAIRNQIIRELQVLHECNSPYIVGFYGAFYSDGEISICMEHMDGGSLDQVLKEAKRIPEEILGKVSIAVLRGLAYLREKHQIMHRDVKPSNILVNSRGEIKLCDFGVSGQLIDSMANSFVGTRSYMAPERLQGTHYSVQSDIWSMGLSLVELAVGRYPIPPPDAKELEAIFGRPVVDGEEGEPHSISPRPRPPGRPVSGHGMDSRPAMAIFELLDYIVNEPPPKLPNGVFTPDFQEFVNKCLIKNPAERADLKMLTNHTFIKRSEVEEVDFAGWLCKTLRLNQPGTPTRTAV
T1 sequence (Q02750 whole entry, looked up): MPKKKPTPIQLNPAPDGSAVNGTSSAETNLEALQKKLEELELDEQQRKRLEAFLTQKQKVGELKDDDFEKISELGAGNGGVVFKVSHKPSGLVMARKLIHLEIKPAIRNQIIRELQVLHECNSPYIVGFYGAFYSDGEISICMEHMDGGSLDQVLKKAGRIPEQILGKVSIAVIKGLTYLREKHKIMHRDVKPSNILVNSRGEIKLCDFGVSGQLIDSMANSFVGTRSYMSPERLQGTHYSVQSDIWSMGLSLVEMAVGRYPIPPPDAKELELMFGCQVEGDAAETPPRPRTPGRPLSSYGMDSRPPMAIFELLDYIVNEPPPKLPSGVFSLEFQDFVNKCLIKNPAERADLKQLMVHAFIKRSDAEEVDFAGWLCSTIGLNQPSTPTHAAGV
T1 sequence (Q96SW2 whole entry, looked up): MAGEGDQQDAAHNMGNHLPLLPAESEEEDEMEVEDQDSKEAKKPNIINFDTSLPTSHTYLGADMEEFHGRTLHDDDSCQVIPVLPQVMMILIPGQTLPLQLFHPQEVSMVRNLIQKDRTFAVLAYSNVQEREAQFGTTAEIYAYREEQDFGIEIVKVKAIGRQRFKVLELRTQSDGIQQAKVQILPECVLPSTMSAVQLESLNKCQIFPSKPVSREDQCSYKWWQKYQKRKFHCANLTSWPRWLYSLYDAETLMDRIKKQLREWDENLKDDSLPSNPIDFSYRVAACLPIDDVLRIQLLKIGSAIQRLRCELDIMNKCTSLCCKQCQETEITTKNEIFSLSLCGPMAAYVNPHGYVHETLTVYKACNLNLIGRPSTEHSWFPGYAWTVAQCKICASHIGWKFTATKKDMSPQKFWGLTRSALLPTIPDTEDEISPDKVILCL
T3 sequence (P36507 whole entry, looked up): as the sequence (P36507 whole entry, looked up) above
T3 sequence (Q02750 whole entry, looked up): as the sequence (Q02750 whole entry, looked up) above
T2 sequence (P36507 whole entry, looked up): as the sequence (P36507 whole entry, looked up) above
T2 sequence (P40337 whole entry, looked up): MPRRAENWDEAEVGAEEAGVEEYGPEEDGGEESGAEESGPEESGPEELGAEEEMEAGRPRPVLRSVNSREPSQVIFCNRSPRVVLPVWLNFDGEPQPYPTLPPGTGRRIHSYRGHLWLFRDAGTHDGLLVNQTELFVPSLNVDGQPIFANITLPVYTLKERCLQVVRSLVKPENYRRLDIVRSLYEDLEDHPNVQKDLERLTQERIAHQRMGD
T2 sequence (Q02750 whole entry, looked up): as the sequence (Q02750 whole entry, looked up) above
Sequence of Dual specificity mitogen-activated protein kinase kinase 2 (P36507 whole entry): as the sequence (P36507 whole entry, looked up) above
Sequence of Dual specificity mitogen-activated protein kinase kinase 1 (Q02750 whole entry): as the sequence (Q02750 whole entry, looked up) above

Structure (SMILES): Cc1c(Cc2cccc(NC(=O)CCCCNC(=O)CCC(=O)Nc3cccc4c3C(=O)N(C3CCC(=O)NC3=O)C4=O)c2F)c(=O)oc2cc(Oc3ncccn3)ccc12 (configuration not stated)
- Activity [1]: < 5%

Structure (SMILES): Cc1c(Cc2cccc(NCc3cn(CCOCCOCCNc4cccc5c4C(=O)N(C4CCC(=O)NC4=O)C5=O)nn3)c2)c(=O)oc2cc(Oc3ncccn3)ccc12 (configuration not stated)
- Activity [2]: inactive

Structure (SMILES): Cc1c(Cc2cccc(NC(=O)CCCCCNC(=O)CCC(=O)Nc3cccc4c3C(=O)N(C3CCC(=O)NC3=O)C4=O)c2F)c(=O)oc2cc(Oc3ncccn3)ccc12 (configuration not stated)
- Activity [1]: inactive

Structure (SMILES): Cc1ncsc1-c1ccc([C@H](C)NC(=O)[C@@H]2C[C@@H](O)CN2C(=O)[C@@H](NC(=O)CCC(=O)NCCCCCCCC(=O)Nc2cccc(Cc3c(C)c4ccc(Oc5ncccn5)cc4oc3=O)c2F)C(C)(C)C)cc1
- Activity [3]: 78%

Structure (SMILES): Cc1ncsc1-c1ccc([C@H](C)NC(=O)[C@@H]2C[C@@H](O)CN2C(=O)[C@@H](NCCOCCOCCn2cc(CNc3cccc(Cc4c(C)c5ccc(Oc6ncccn6)cc5oc4=O)c3F)nn2)C(C)(C)C)cc1
- Activity [4]: 20%

Structure (SMILES): Cc1c(Cc2cccc(NC(=O)CCCNC(=O)CCC(=O)Nc3cccc4c3C(=O)N(C3CCC(=O)NC3=O)C4=O)c2F)c(=O)oc2cc(Oc3ncccn3)ccc12 (configuration not stated)
- Activity [1]: inactive

Structure (SMILES): Cc1ncsc1-c1ccc([C@H](C)NC(=O)[C@@H]2C[C@@H](O)CN2C(=O)[C@@H](NCCOCCOCCOCCn2cc(CNc3cccc(Cc4c(C)c5ccc(Oc6ncccn6)cc5oc4=O)c3F)nn2)C(C)(C)C)cc1
- Activity [4]: inactive

Structure (SMILES): Cc1c(Cc2cccc(NCc3cn(CCOCCOCCOCCOCCOCCNc4cccc5c4C(=O)N(C4CCC(=O)NC4=O)C5=O)nn3)c2)c(=O)oc2cc(Oc3ncccn3)ccc12 (configuration not stated)
- Activity [2]: inactive

Structure (SMILES): Cc1ncsc1-c1ccc([C@H](C)NC(=O)[C@@H]2C[C@@H](O)CN2C(=O)[C@@H](NC(=O)CCC(=O)NCCCC(=O)Nc2cccc(Cc3c(C)c4ccc(Oc5ncccn5)cc4oc3=O)c2F)C(C)(C)C)cc1
- Activity [3]: 20%
- Activity [5]: 13%

Structure (SMILES): Cc1c(Cc2cccc(NC(=O)CCCCCCCNC(=O)CCC(=O)Nc3cccc4c3C(=O)N(C3CCC(=O)NC3=O)C4=O)c2F)c(=O)oc2cc(Oc3ncccn3)ccc12 (configuration not stated)
- Activity [1]: 30%

Structure (SMILES): Cc1ncsc1-c1ccc([C@H](C)NC(=O)[C@@H]2C[C@@H](O)CN2C(=O)[C@@H](NC(=O)CCC(=O)NCCCCCCC(=O)Nc2cccc(Cc3c(C)c4ccc(Oc5ncccn5)cc4oc3=O)c2)C(C)(C)C)cc1
- Activity [3]: < 5%

Structure (SMILES): Cc1c(Cc2cccc(NCc3cn(CCOCCOCCOCCOCCNc4cccc5c4C(=O)N(C4CCC(=O)NC4=O)C5=O)nn3)c2F)c(=O)oc2cc(Oc3ncccn3)ccc12 (configuration not stated)
- Activity [2]: inactive

Structure (SMILES): Cc1c(Cc2cccc(NCc3cn(CCOCCOCCOCCOCCNc4cccc5c4C(=O)N(C4CCC(=O)NC4=O)C5=O)nn3)c2)c(=O)oc2cc(Oc3ncccn3)ccc12 (configuration not stated)
- Activity [2]: inactive

Structure (SMILES): Cc1ncsc1-c1ccc([C@H](C)NC(=O)[C@@H]2C[C@@H](O)CN2C(=O)[C@@H](NCCOCCOCCOCCOCCn2cc(CNc3cccc(Cc4c(C)c5ccc(Oc6ncccn6)cc5oc4=O)c3)nn2)C(C)(C)C)cc1
- Activity [4]: inactive

Structure (SMILES): Cc1ncsc1-c1ccc([C@H](C)NC(=O)[C@@H]2C[C@@H](O)CN2C(=O)[C@@H](NCCOCCOCCOCCOCCOCCn2cc(CNc3cccc(Cc4c(C)c5ccc(Oc6ncccn6)cc5oc4=O)c3F)nn2)C(C)(C)C)cc1
- Activity [4]: inactive

Structure (SMILES): Cc1ncsc1-c1ccc([C@H](C)NC(=O)[C@@H]2C[C@@H](O)CN2C(=O)[C@@H](NC(=O)CCC(=O)NCCCCCCCCCCCC(=O)Nc2cccc(Cc3c(C)c4ccc(Oc5ncccn5)cc4oc3=O)c2)C(C)(C)C)cc1
- Activity [3]: < 5%

Structure (SMILES): Cc1c(Cc2cccc(NCc3cn(CCOCCOCCNc4cccc5c4C(=O)N(C4CCC(=O)NC4=O)C5=O)nn3)c2F)c(=O)oc2cc(Oc3ncccn3)ccc12 (configuration not stated)
- Activity [2]: inactive

Structure (SMILES): Cc1ncsc1-c1ccc([C@H](C)NC(=O)[C@@H]2C[C@@H](O)CN2C(=O)[C@@H](NC(=O)CCC(=O)NCCCC(=O)Nc2cccc(Cc3c(C)c4ccc(Oc5ncccn5)cc4oc3=O)c2)C(C)(C)C)cc1
- Activity [3]: < 5%
- Activity [5]: 21%

Structure (SMILES): Cc1ncsc1-c1ccc([C@H](C)NC(=O)[C@@H]2C[C@@H](O)CN2C(=O)[C@@H](NC(=O)CCC(=O)NCCCCC(=O)Nc2cccc(Cc3c(C)c4ccc(Oc5ncccn5)cc4oc3=O)c2F)C(C)(C)C)cc1
- Activity [3]: 85%
- Activity [7]: Active
- Activity [8]: > 70%
- DC50 [9]: 300 nM
- DC50 [10]: 200 nM
- DC50 [11]: 2800 nM
- Activity [12]: inactive
- Activity [13]: inactive
- Activity [14]: inactive
- Activity [15]: inactive
- Activity [16]: Active
- IC50 [17]: 27300 nM
- IC50 [6]: 2800 nM
- Ratio IC50 [18]: 10
- Activity [5]: 60%

More lines, now with the values ahead:

- Activity [2]: inactive
Structure (SMILES): Cc1c(Cc2cccc(NCc3cn(CCOCCOCCOCCNc4cccc5c4C(=O)N(C4CCC(=O)NC4=O)C5=O)nn3)c2F)c(=O)oc2cc(Oc3ncccn3)ccc12 (configuration not stated)

- Activity [3]: 72%
Structure (SMILES): Cc1ncsc1-c1ccc([C@H](C)NC(=O)[C@@H]2C[C@@H](O)CN2C(=O)[C@@H](NC(=O)CCC(=O)NCCCCCC(=O)Nc2cccc(Cc3c(C)c4ccc(Oc5ncccn5)cc4oc3=O)c2F)C(C)(C)C)cc1

- Activity [4]: inactive
Structure (SMILES): Cc1ncsc1-c1ccc([C@H](C)NC(=O)[C@@H]2C[C@@H](O)CN2C(=O)[C@@H](NCCOCCOCCOCCn2cc(CNc3cccc(Cc4c(C)c5ccc(Oc6ncccn6)cc5oc4=O)c3)nn2)C(C)(C)C)cc1

- Activity [2]: inactive
Structure (SMILES): Cc1c(Cc2cccc(NCc3cn(CCOCCOCCOCCNc4cccc5c4C(=O)N(C4CCC(=O)NC4=O)C5=O)nn3)c2)c(=O)oc2cc(Oc3ncccn3)ccc12 (configuration not stated)

- Activity [4]: inactive
Structure (SMILES): Cc1ncsc1-c1ccc([C@H](C)NC(=O)[C@@H]2C[C@@H](O)CN2C(=O)[C@@H](NCCOCCOCCn2cc(CNc3cccc(Cc4c(C)c5ccc(Oc6ncccn6)cc5oc4=O)c3)nn2)C(C)(C)C)cc1

- Activity [4]: inactive
Structure (SMILES): Cc1ncsc1-c1ccc([C@H](C)NC(=O)[C@@H]2C[C@@H](O)CN2C(=O)[C@@H](NCCOCCOCCOCCOCCOCCn2cc(CNc3cccc(Cc4c(C)c5ccc(Oc6ncccn6)cc5oc4=O)c3)nn2)C(C)(C)C)cc1

- Activity [4]: inactive
Structure (SMILES): Cc1ncsc1-c1ccc([C@H](C)NC(=O)[C@@H]2C[C@@H](O)CN2C(=O)[C@@H](NCCOCCOCCOCCOCCn2cc(CNc3cccc(Cc4c(C)c5ccc(Oc6ncccn6)cc5oc4=O)c3F)nn2)C(C)(C)C)cc1

- Activity [3]: < 5%
Structure (SMILES): Cc1ncsc1-c1ccc([C@H](C)NC(=O)[C@@H]2C[C@@H](O)CN2C(=O)[C@@H](NC(=O)CCC(=O)NCCCCCCCCCCC(=O)Nc2cccc(Cc3c(C)c4ccc(Oc5ncccn5)cc4oc3=O)c2)C(C)(C)C)cc1

- Activity [1]: 45%
Structure (SMILES): Cc1c(Cc2cccc(NC(=O)CCCCCCNC(=O)CCC(=O)Nc3cccc4c3C(=O)N(C3CCC(=O)NC3=O)C4=O)c2F)c(=O)oc2cc(Oc3ncccn3)ccc12 (configuration not stated)

- Activity [2]: inactive
Structure (SMILES): Cc1c(Cc2cccc(NCc3cn(CCOCCOCCOCCOCCOCCNc4cccc5c4C(=O)N(C4CCC(=O)NC4=O)C5=O)nn3)c2F)c(=O)oc2cc(Oc3ncccn3)ccc12 (configuration not stated)

- IC50 [6]: 1900 nM
Structure (SMILES): CNS(=O)(=O)Nc1cccc(Cc2c(C)c3ccc(Oc4ncccn4)cc3oc2=O)c1F

- Activity [3]: 70%
Structure (SMILES): Cc1ncsc1-c1ccc([C@H](C)NC(=O)[C@@H]2C[C@@H](O)CN2C(=O)[C@@H](NC(=O)CCC(=O)NCCCCCCC(=O)Nc2cccc(Cc3c(C)c4ccc(Oc5ncccn5)cc4oc3=O)c2F)C(C)(C)C)cc1
